The values that follow come from ChEMBL document CHEMBL3351968, “Synthesis and analgesic activity of alkylated, reduced and constrained oligoheterocyclic peptidomimetic analogs of Leu-enkephalin” (Bioorg Med Chem Lett, 2014).

Assay [1] addresses Kappa-type opioid receptor (Cavia porcellus, UniProt P41144). Description: Displacement of [3H]U69593 from kappa opioid receptor in guinea pig cortices membrane by liquid scintillation counting analysis. Type of assay: cell membranes. The essentials: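 Competitive radioligand binding at the kappa (KOR) opioid receptor with [3H]-U69,593 as tracer; affinity expressed as Ki.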
In general terms: Displacement assays read how much labelled ligand stays bound in the presence of the test substance.

Another assay concerns the target Mu-type opioid receptor (Rattus norvegicus, UniProt P33535). Description: Displacement of [3H]DAMGO from mu opioid receptor in rat brain membrane by liquid scintillation counting analysis. The class given is cell membranes. In short, it runs like this:
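Competitive radioligand binding at the mu (MOR) opioid receptor with [3H]-DAMGO as tracer; affinity expressed as Ki.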

Square brackets hold non-standard residues; d marks the D form. Peptide text beside a SMILES is read from it. ξ: configuration not given here. NMeY = CN[C@@H](Cc1ccc(O)cc1)C(=O)O; NMeF = CN[C@@H](Cc1ccccc1)C(=O)O; ξP = O=C(O)C1CCCN1; Ava = NCCCCC(=O)O

As a reminder, the Ki is a measure of affinity in units of concentration, obtained from inhibition or displacement.

Sequence of Kappa-type opioid receptor (P41144 whole entry): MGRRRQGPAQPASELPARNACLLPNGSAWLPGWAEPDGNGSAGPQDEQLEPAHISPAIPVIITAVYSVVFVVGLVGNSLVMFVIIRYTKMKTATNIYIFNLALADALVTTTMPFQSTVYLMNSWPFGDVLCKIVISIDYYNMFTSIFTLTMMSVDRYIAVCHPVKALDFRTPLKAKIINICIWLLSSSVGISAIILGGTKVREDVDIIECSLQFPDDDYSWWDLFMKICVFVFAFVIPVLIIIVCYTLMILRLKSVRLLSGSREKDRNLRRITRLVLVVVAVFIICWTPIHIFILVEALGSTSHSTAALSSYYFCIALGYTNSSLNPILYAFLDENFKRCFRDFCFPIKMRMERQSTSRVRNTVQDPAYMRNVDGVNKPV
Sequence of Mu-type opioid receptor (P33535 whole entry): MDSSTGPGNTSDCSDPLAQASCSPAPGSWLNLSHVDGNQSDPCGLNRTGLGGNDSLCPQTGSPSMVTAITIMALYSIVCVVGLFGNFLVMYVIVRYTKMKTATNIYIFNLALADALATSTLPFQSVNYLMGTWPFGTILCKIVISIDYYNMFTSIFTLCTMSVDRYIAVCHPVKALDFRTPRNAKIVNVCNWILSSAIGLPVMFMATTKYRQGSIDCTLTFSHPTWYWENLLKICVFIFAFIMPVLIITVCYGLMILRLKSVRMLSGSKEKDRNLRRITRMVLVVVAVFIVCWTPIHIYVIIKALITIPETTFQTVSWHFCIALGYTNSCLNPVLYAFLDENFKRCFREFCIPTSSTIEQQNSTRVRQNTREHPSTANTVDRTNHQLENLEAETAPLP

On to `CC(C)C[C@H]1CNCCN1C[C@H](Cc1ccccc1)N(C)CCN(C)CCN1CCN(C)[C@@H](Cc2ccc(O)cc2)C1`, for which the Ki in assay [1] was 3120 nM; on Mu-type opioid receptor it was 2650 nM.
On to `CC(C)C[C@H]1CNC(=S)N1C[C@H](Cc1ccccc1)N(C)CCN(C)CCN1C[C@H](Cc2ccc(O)cc2)N(C)C1=S`, for which the inhibition constant (Ki) in assay [1] was found to be 3420 nM; on Mu-type opioid receptor it was 7110 nM.
On the same counts, the results for `CC(C)C[C@H]1CNC(=S)N1C[C@H](Cc1ccccc1)N(C)C[C@@H]1CCCN1C[C@H](Cc1ccc(O)cc1)N(C)C` are 3320 nM and 430 nM.
In the case of `CC(C)C[C@@H](CN)NC[C@H](Cc1ccccc1)N(C)C[C@@H]1CCCN1C[C@H](Cc1ccc(O)cc1)N(C)C`, the results for the inhibitory constant (Ki) (in assay [1]; at Mu-type opioid receptor) were 1280 nM and 60 nM, respectively.
The matching figures for `CN[C@H](CNCC(=O)N(C)CCN(C)[C@H](CN[C@H](CN)CC(C)C)Cc1ccccc1)Cc1ccc(O)cc1`: 1110 nM and 1500 nM.
For `CC(C)C[C@H]1CNC(=N)N1C[C@H](Cc1ccccc1)N(C)CCN1CCN(C[C@H](Cc2ccc(O)cc2)N(C)C)C1=N`, the Ki in assay [1] turned out to be 11300 nM; on Mu-type opioid receptor, 1080 nM.
With `CC(C)C[C@H]1CNC(=O)C(=O)N1C[C@H](Cc1ccccc1)N(C)C[C@@H]1CCCN1C[C@H](Cc1ccc(O)cc1)N(C)C`, the Ki in assay [1] was determined as 10600 nM; at Mu-type opioid receptor, 250 nM.
Take `CC(C)C[C@H]1CNCCN1C[C@H](Cc1ccccc1)N(C)CCN1CCN(C[C@H](Cc2ccc(O)cc2)N(C)C)CC1`: the values for the Ki (in assay [1]; on Mu-type opioid receptor) were 3430 nM and 1150 nM, respectively.
The matching figures for `CC(C)C[C@H]1CNC(=S)N1C[C@H](Cc1ccccc1)N(C)CCCCCN1C[C@H](Cc2ccc(O)cc2)NC1=S`: 9480 nM and 11000 nM.
The matching figures for `CN[C@@H](Cc1ccc(O)cc1)C(=O)N1CCCC1C(=O)N(C)[C@@H](Cc1ccccc1)C(=O)N[C@@H](CC(C)C)C(N)=O` (stereo partly drawn) (H-[NMeY][ξP][NMeF]L-NH2): 2030 nM and 2140 nM.
The matching figures for `CC(C)C[C@H]1CNC(=S)N1C[C@H](Cc1ccccc1)N(C)CCN1CCN(C[C@H](Cc2ccc(O)cc2)N(C)C)C1=S`: 2300 nM and 740 nM.
On to `CC(C)C[C@H]1CNC(=O)C(=O)N1C[C@H](Cc1ccccc1)N(C)CCN(C)CCN1C[C@H](Cc2ccc(O)cc2)N(C)C(=O)C1=O`, for which the Ki in assay [1] came out at 94200 nM; at Mu-type opioid receptor, 15200 nM.
On to `CC(C)C[C@H](NC(=O)[C@H](Cc1ccccc1)N(C)C(=O)CCCCNC(=O)[C@@H](N)Cc1ccc(O)cc1)C(N)=O` (H-Y[Ava][NMeF]L-NH2), for which the Ki in assay [1] was found to be 22500 nM; on Mu-type opioid receptor it was 38900 nM.
`CC(C)CC(CN)NCC(Cc1ccccc1)N(C)CCCCCNCC(N)Cc1ccc(O)cc1` (stereo not drawn): the inhibition constant (Ki) turned out to be 1620 nM in assay [1] and 1790 nM at Mu-type opioid receptor.
